Measured values: publication PMC3329623 (The Biochemical journal, 2009)
Like-named read-outs stand apart in the source and are kept apart here. Bridge positions count the residues as written; N and C are the ends. Ends that are not written are not given here.

Key:
[1] = biological target: zfα5(huW1-4)β1-1 blade swap integrin (human | zebrafish) (UniProt P08648); test: ELISA
[2] = biological target: zfα5β1-1(Y204A) (zebrafish); test: ELISA
[3] = biological target: zfα5β1-1(D225A) (zebrafish); test: ELISA
[4] = biological target: zebrafish α5β1-1-Fc recombinant soluble integrin (zebrafish); test: ELISA
[5] = biological target: zfα5(EPEK)β1-1 loop swap integrin (B2-C2 loop KEDTPH to EKEPL) (zebrafish); test: ELISA
[6] = biological target: zfα5β1-1(L206A) (zebrafish); test: ELISA
[7] = biological target: zfα5(SWAA)β1-1 loop swap integrin (D3-A3 loop RGRK to SWAA) (zebrafish); test: ELISA
[8] = biological target: zfα5(ASSIY)β1-1 loop swap integrin (D4-A4 loop RKEIRF to ASSIY) (zebrafish); test: ELISA
[9] = biological target: triple loop swap zfα5β1-1 integrin (KEDTPH to EKEPL, RGRK to SWAA and RKEIRF to ASSIY) (zebrafish); test: ELISA
[10] = test system: zfα5β1-1, zfα5β1-2 and zfα5huβ1; test: inhibition of 70K binding to zebrafish α5 integrins; conditions: specificity control / antagonist test; 1 mM Mn2+
In short: (§1)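 Receptors were Fc-fused α5β1 headpiece integrins expressed transiently in CHO-L761h cells and captured from supernatant on goat anti-human Fc. Binding of the biotinylated fibronectin fragment (2–3 nM) was run with 1 mM Mn2+ at room temperature. Peptide inhibitor was tested at 0.1–100 μg/ml and small-molecule inhibitor at 0.1–300 nM, both serially diluted. BSA-well background was subtracted; four replicate wells; at least three experiments.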

[11] = test system: huα5β1-1, huα5β1-2 and huα5huβ1; test: inhibition of 50K binding to human α5 integrins; set-up: species or system human α5 / zebrafish or human β1; conditions: 1 mM Mn2+
In short: as §1

α5β1 = conditions: cited from earlier work; for affinity for α5β1: phage display peptides
huα5β1-1 [12] = test: inhibition of 50K binding to huα5β1-1; set-up: species or system human α5 / zebrafish β1-1; conditions: control experiments
zfα5(SWAA)β1-1 [13] = biological target: T1, zfα5(SWAA)β1-1 (Danio rerio, UniProt A0ACM8Q6M2+Q3YAA1, R184S/G185W/R186A/K187A/S520N); type: biochemical; conditions: read-out: apparent KI values for JSM6427 (Figure 6 legend); SD, n = 3
In short: (§2)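 Fc-fused soluble integrin (full α5 ectodomain plus β1 headpiece: PSI, hybrid, βI) from CHO-L761h supernatants 6 days after transient co-transfection, captured on anti-human Fc. Biotinylated fibronectin fragment (E. coli-made human 3Fn6-10 or FLAG-purified zebrafish 70K from 293-EBNA cells) at 2–3 nM, 1 mM Mn2+, room temperature. Inhibitor 0.1–300 nM, serially diluted. Four replicate wells, BSA background subtracted. Curves fitted by simulated annealing. KI = IC50/(1+[ligand]/KD).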

Triple swap = Triple swap (Danio rerio, UniProt A0ACM8Q6M2+Q3YAA1, K151E/E152K/D153E/DEL154/H156L/R184S/G185W/R186A/K187A/R250A/K251S/E252S/DEL254/F255Y/S520N); test: Solid-phase inhibition of biotinylated 70K zebrafish fibronectin-1 fragment; type: biochemical; conditions: read-out: Apparent KI values (nM), JSM6427, 70K; SD, n = 3
In short: as §2

huα5β1-1 [14] = biological target: huα5β1-1 (UniProt P08648+Q3YAA1); test: Solid-phase inhibition of biotinylated 50K human fibronectin fragment; type: biochemical; conditions: read-out: Apparent KI values (nM), JSM6427, 50K; SD, n = 3
In short: as §2

zfα5(SWAA)β1-1 [15] = biological target: T1, zfα5(SWAA)β1-1; test: Solid-phase inhibition of biotinylated 70K zebrafish fibronectin-1 fragment; type: biochemical; conditions: read-out: Apparent KI values (nM), JSM6427, 70K; SD, n = 3
In short: as §2

zfα5(SGAA)β1-1 = zfα5(SGAA)β1-1 (Danio rerio, UniProt A0ACM8Q6M2+Q3YAA1, R184S/R186A/K187A/S520N); type: biochemical; conditions: read-out: apparent KI values for JSM6427 (Figure 6 legend); SD, n = 3
In short: as §2

[16] = test system: human α5 with Tyr-208 (equivalent of Tyr-204) mutated to alanine; conditions: cited from earlier work
[17] = test system: human α5 with Ile-210 (equivalent of Leu-206) mutated to alanine; conditions: cited from earlier work
[18] = biological target: human α5 / zebrafish β1-1-Fc recombinant soluble integrin (human | zebrafish, UniProt P08648;Q3YAA1); test: ELISA
[19] = biological target: zfα5(huW1-4)β1-1 blade swap integrin (human | zebrafish) (UniProt P08648); test: ELISA; remark: listed apart in the source
[20] = biological target: zfα5(SWAA)β1-1 loop swap integrin (D3-A3 loop RGRK to SWAA) (zebrafish); test: ELISA; remark: listed apart in the source
[21] = biological target: triple loop swap zfα5β1-1 integrin (KEDTPH to EKEPL, RGRK to SWAA and RKEIRF to ASSIY) (zebrafish); test: ELISA; remark: listed apart in the source

## 50 kDa cell binding domain of human fibronectin (3Fn6-10) (domain or fragment)
[1]
  Kd: 0.0013 µM

## 70 kDa cell binding fragment of zebrafish fibronectin-1 (3Fn6-10 including the EIIIB domain) (domain or fragment)
[1]
  Kd: 0.014 µM
[2]
  Kd: 0.079 µM
[3]
  Kd: 0.042 µM
[4]
  fold higher affinity than for zfα5β1-2: 3 fold
[5]
  Kd: 0.0046 µM
[6]
  Kd: 0.106 µM
[7]
  Kd: 0.0017 µM
[8]
  Kd: 0.0083 µM
[9]
  Kd: 0.0058 µM

## O=C(O)CN(CCN(CC(=O)O)CC(=O)O)CC(=O)O [EDTA]
[10]
  inhibition of 70K binding to zebrafish α5 integrins: could be inhibited
[11]
  inhibition of 50K binding to human α5 integrins: fully inhibited

## CRGDGFC (disulfide 1-7 (inferred)) [CRGDGFC]
α5β1
  affinity for α5β1: high affinity

## CRGDGWC (disulfide 1-7 (inferred)) [CRGDGWC]
α5β1
  affinity for α5β1: high affinity

## GACRRETADACGA (disulfide 3-11 (inferred))
huα5β1-1 [12]
  inhibition of 50K binding to huα5β1-1: ineffective

## GCRGDSPCG (disulfide 2-8 (inferred)) [cyclic RGD peptide]
[10]
  inhibition of 70K binding to zebrafish α5 integrins: could be inhibited
[11]
  inhibition of 50K binding to human α5 integrins: fully inhibited

## JSM6427
zfα5(SWAA)β1-1 [13]
  Ki: 0.0042 µM
Triple swap
  Ki: 1.21 ± 0.04 nM
huα5β1-1 [14]
  Ki: 0.65 ± 0.15 nM
zfα5(SWAA)β1-1 [15]
  Ki: 7.2 ± 2.4 nM
zfα5(SGAA)β1-1
  Ki: 0.025 µM

## RGDGW
α5β1; Trp-157 in the D3-A3 loop involved
  specificity/selectivity for human α5β1: human α5β1-specific and α5β1-selective

## fibronectin
[16]
  reduction of affinity of fibronectin binding, human α5 Tyr mutated to alanine: 5 fold
[17]
  reduction of affinity of fibronectin binding, human α5 Ile mutated to alanine: 200 fold

## GACRRETAWACGA (disulfide 3-11 (inferred)) [cyclic peptide GACRRETAWACGA]
[18]
  Ki: 0.047 µM

## GACRRETAWACGA (disulfide 3-11 (inferred)) [cyclic peptide …]
[19]
  Ki: 0.031 µM
[20]
  Ki: 0.126 µM
[21]
  Ki: 0.076 µM
